From ChEMBL document CHEMBL1781970, “Synthesis and antiproliferative evaluation of 23-hydroxybetulinic acid derivatives” (Eur J Med Chem, 2011)
Values belong to the molecule of their own block, whether it stands above or below them.

Key:
Format in all cases: functional, cell-based
A-375 = assay: Antiproliferative activity against human A375 cells after 72 hrs by MTT assay; details: A-375, 72 h
In short: (§1)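 Cells grown in RPMI 1640 with 10% FBS and 1% penicillin-streptomycin at 37 °C, 5% CO2, then seeded overnight in 96-well plates. Test compounds were dissolved in DMSO (doxorubicin control in PBS) and given at various concentrations for 72 h at 37 °C. MTT (5 mg/mL in PBS) was added for 4 h and OD read at 570 nm. IC50 was taken from dose-response curves; mean ± SD, ≥3 independent experiments.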

HeLa = assay: Antiproliferative activity against human HeLa cells after 72 hrs by MTT assay; in short: as §1
HepG2 = assay: Antiproliferative activity against human HepG2 cells after 72 hrs by MTT assay; details: HepG2, 72 h; in short: as §1
B16 = assay: Antiproliferative activity against mouse B16 cells after 72 hrs by MTT assay; details: B16, 72 h; in short: as §1
MCF7 = assay: Antiproliferative activity against human MCF7 cells after 72 hrs by MTT assay; details: MCF7, 72 h; in short: as §1

IC50 (A-375): 34.2 µM | IC50 (HeLa): > 100 µM | IC50 (HepG2): 59.2 µM | IC50 (B16): 45.9 µM | IC50 (MCF7): 34.3 µM
Compound: C=C(C)[C@@H]1CC[C@]2(C(=O)OCCN3CCOCC3)CC[C@]3(C)[C@H](CC[C@@H]4[C@@]5(C)CC[C@H](O)[C@@](C)(CO)[C@@H]5CC[C@]43C)[C@@H]12

IC50 (A-375): > 100 µM | IC50 (HeLa): 95.6 µM | IC50 (HepG2): 72.2 µM | IC50 (B16): 87.3 µM | IC50 (MCF7): > 100 µM
Compound: C=C(C)[C@@H]1CC[C@]2(C(=O)N3CCC[C@H]3C(=O)O)CC[C@]3(C)[C@H](CC[C@@H]4[C@@]5(C)CC[C@H](O)[C@@](C)(CO)[C@@H]5CC[C@]43C)[C@@H]12

Further lines, the molecule ahead of its results:

Compound: C=C(C)[C@@H]1CC[C@]2(C(=O)N[C@@H](CCSC)C(=O)N[C@@H](CCSC)C(=O)O)CC[C@]3(C)[C@H](CC[C@@H]4[C@@]5(C)CC[C@H](O)[C@@](C)(CO)[C@@H]5CC[C@]43C)[C@@H]12
IC50 (A-375): 89.3 µM | IC50 (HeLa): > 100 µM | IC50 (HepG2): > 100 µM | IC50 (B16): 65.1 µM | IC50 (MCF7): 84.7 µM

Compound: C=C(C)[C@@H]1CC[C@]2(C(=O)NCC(=O)N3CCC[C@H]3C(=O)O)CC[C@]3(C)[C@H](CC[C@@H]4[C@@]5(C)CC[C@H](O)[C@@](C)(CO)[C@@H]5CC[C@]43C)[C@@H]12
IC50 (A-375): > 100 µM | IC50 (HeLa): > 100 µM | IC50 (HepG2): > 100 µM | IC50 (B16): > 100 µM | IC50 (MCF7): > 100 µM

Compound: C=C(C)[C@@H]1CC[C@]2(C(=O)N3CCC[C@H]3C(=O)N[C@@H](CCSC)C(=O)O)CC[C@]3(C)[C@H](CC[C@@H]4[C@@]5(C)CC[C@H](O)[C@@](C)(CO)[C@@H]5CC[C@]43C)[C@@H]12
IC50 (A-375): 66.5 µM | IC50 (HeLa): 81.1 µM | IC50 (HepG2): 91.7 µM | IC50 (B16): 76.5 µM | IC50 (MCF7): 41.3 µM

Compound: C=C(C)[C@@H]1CC[C@]2(C(=O)NCC(=O)N[C@@H](Cc3c[nH]c4ccccc34)C(=O)O)CC[C@]3(C)[C@H](CC[C@@H]4[C@@]5(C)CC[C@H](O)[C@@](C)(CO)[C@@H]5CC[C@]43C)[C@@H]12
IC50 (A-375): > 100 µM | IC50 (HeLa): > 100 µM | IC50 (HepG2): > 100 µM | IC50 (B16): > 100 µM | IC50 (MCF7): > 100 µM
